Activity calls are given as the source filed them. The rule behind the calls is not given here.
Legend:
Heterodera zeae [1] = assay: Nematicidal activity against Heterodera zeae infective stage larvae assessed as nematode mortality at 0.5% under dark conditions measured 5 to 60 min post dose by stereoscopic microscopy; assay type: functional, organism-based
Method in brief: (§1)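 H. zeae freshly hatched second-stage juveniles, 100 per plate, three replicates, at 28 ± 2 °C under light or in a dark box. Dilutions are % of a stock: 30 mg/mL for extracts/fractions, 1 mg/mL for pure compounds. Methanol-, DMSO- or water-soluble samples were tested in glass cavity blocks. Petroleum ether-soluble samples were air-dried in the block and covered with agar pieces bearing cultured larvae. Mortality was followed over 5–60 min; each value is the mean of three experiments.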

Heterodera zeae [2] = assay: Nematicidal activity against Heterodera zeae infective stage larvae assessed as nematode mortality at 1% under dark conditions measured 5 to 60 min post dose by stereoscopic microscopy; assay type: functional, organism-based; method in brief: as §1
Heterodera zeae [3] = assay: Nematicidal activity against Heterodera zeae infective stage larvae assessed as nematode mortality at 1% under light conditions measured 24 hr post dose by stereoscopic microscopy; assay type: functional
Method in brief: (§2)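 Freshly hatched H. zeae second-stage juveniles, 100 per Petri plate, three replicates. Samples in MeOH, DMSO or water were tested in glass cavity blocks; petroleum ether samples were dried onto the block and larvae transferred on agar pieces. Percentages are dilutions of 30 mg/mL stocks (extracts/fractions) or 1 mg/mL stocks (pure compounds). Incubated at 28 ± 2 °C in light or dark box; mortality averaged over three replicates.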

Heterodera zeae [4] = assay: Nematicidal activity against Heterodera zeae infective stage larvae assessed as nematode mortality at 1% under light conditions measured 5 to 60 min post dose by stereoscopic microscopy; assay type: functional, organism-based; method in brief: as §1
Heterodera zeae [5] = assay: Nematicidal activity against Heterodera zeae infective stage larvae assessed as nematode mortality at 0.25% under dark conditions measured 5 to 60 min post dose by stereoscopic microscopy; assay type: functional, organism-based; method in brief: as §1
Heterodera zeae [6] = assay: Nematicidal activity against Heterodera zeae infective stage larvae assessed as nematode mortality at 0.125% under dark conditions measured 5 to 60 min post dose by stereoscopic microscopy; assay type: functional, organism-based; method in brief: as §1
Heterodera zeae [7] = assay: Nematicidal activity against Heterodera zeae infective stage larvae assessed as nematode mortality at 0.125% under dark conditions measured 24 hr post dose by stereoscopic microscopy; assay type: functional; method in brief: as §2
Heterodera zeae [8] = assay: Nematicidal activity against Heterodera zeae infective stage larvae assessed as nematode mortality at 0.25% under light conditions measured 24 hr post dose by stereoscopic microscopy; assay type: functional; method in brief: as §2
Heterodera zeae [9] = assay: Nematicidal activity against Heterodera zeae infective stage larvae assessed as nematode mortality at 5% under light conditions measured 5 to 60 min post dose by stereoscopic microscopy; assay type: functional, organism-based; method in brief: as §1
Heterodera zeae [10] = assay: Nematicidal activity against Heterodera zeae infective stage larvae assessed as nematode mortality at 2% under dark conditions measured 5 to 60 min post dose by stereoscopic microscopy; assay type: functional, organism-based; method in brief: as §1
Heterodera zeae [11] = assay: Nematicidal activity against Heterodera zeae infective stage larvae assessed as nematode mortality at 0.5% under light conditions measured 24 hr post dose by stereoscopic microscopy; assay type: functional; method in brief: as §2
Heterodera zeae [12] = assay: Nematicidal activity against Heterodera zeae infective stage larvae assessed as nematode mortality at 5% under dark conditions measured 5 to 60 min post dose by stereoscopic microscopy; assay type: functional, organism-based; method in brief: as §1
Heterodera zeae [13] = assay: Nematicidal activity against Heterodera zeae infective stage larvae assessed as nematode mortality at 0.5% under dark conditions measured 24 hr post dose by stereoscopic microscopy; assay type: functional; method in brief: as §2
Heterodera zeae [14] = assay: Nematicidal activity against Heterodera zeae infective stage larvae assessed as nematode mortality at 0.5% under light conditions measured 5 to 60 min post dose by stereoscopic microscopy; assay type: functional, organism-based; method in brief: as §1
Heterodera zeae [15] = assay: Nematicidal activity against Heterodera zeae infective stage larvae assessed as nematode mortality at 2% under light conditions measured 5 to 60 min post dose by stereoscopic microscopy; assay type: functional, organism-based; method in brief: as §1
Heterodera zeae [16] = assay: Nematicidal activity against Heterodera zeae infective stage larvae assessed as nematode mortality at 0.25% under light conditions measured 5 to 60 min post dose by stereoscopic microscopy; assay type: functional, organism-based; method in brief: as §1
Heterodera zeae [17] = assay: Nematicidal activity against Heterodera zeae infective stage larvae assessed as nematode mortality at 0.125% under light conditions measured 24 hr post dose by stereoscopic microscopy; assay type: functional; method in brief: as §2
Heterodera zeae [18] = assay: Nematicidal activity against Heterodera zeae infective stage larvae assessed as nematode mortality at 1% under dark conditions measured 24 hr post dose by stereoscopic microscopy; assay type: functional; method in brief: as §2
Heterodera zeae [19] = assay: Nematicidal activity against Heterodera zeae infective stage larvae assessed as nematode mortality at 0.25% under dark conditions measured 24 hr post dose by stereoscopic microscopy; assay type: functional; method in brief: as §2
Heterodera zeae [20] = assay: Nematicidal activity against Heterodera zeae infective stage larvae assessed as nematode mortality at 0.125% under light conditions measured 5 to 60 min post dose by stereoscopic microscopy; assay type: functional, organism-based; method in brief: as §1
Heterodera zeae [21] = assay: Nematicidal activity against Heterodera zeae infective stage larvae assessed as nematode mortality at 0.25% under light conditions measured 48 hr post dose by stereoscopic microscopy; assay type: functional; method in brief: as §2
Heterodera zeae [22] = assay: Nematicidal activity against Heterodera zeae infective stage larvae assessed as nematode mortality at 0.5% under light conditions measured 48 hr post dose by stereoscopic microscopy; assay type: functional; method in brief: as §2
Heterodera zeae [23] = assay: Nematicidal activity against Heterodera zeae infective stage larvae assessed as nematode mortality at 0.5% under dark conditions measured 48 hr post dose by stereoscopic microscopy; assay type: functional; method in brief: as §2
Heterodera zeae [24] = assay: Nematicidal activity against Heterodera zeae infective stage larvae assessed as nematode mortality at 0.125% under light conditions measured 48 hr post dose by stereoscopic microscopy; assay type: functional; method in brief: as §2
Heterodera zeae [25] = assay: Nematicidal activity against Heterodera zeae infective stage larvae assessed as nematode mortality at 1% under dark conditions measured 48 hr post dose by stereoscopic microscopy; assay type: functional; method in brief: as §2
Heterodera zeae [26] = assay: Nematicidal activity against Heterodera zeae infective stage larvae assessed as nematode mortality at 0.25% under dark conditions measured 48 hr post dose by stereoscopic microscopy; assay type: functional; method in brief: as §2
Heterodera zeae [27] = assay: Nematicidal activity against Heterodera zeae infective stage larvae assessed as nematode mortality at 0.125% under dark conditions measured 48 hr post dose by stereoscopic microscopy; assay type: functional; method in brief: as §2

SMILES | Activity (Heterodera zeae [1]) | Activity (Heterodera zeae [2]) | mortality (Heterodera zeae [3]) | Activity (Heterodera zeae [4]) | Activity (Heterodera zeae [5]) | Activity (Heterodera zeae [6]) | mortality (Heterodera zeae [7]) | mortality (Heterodera zeae [8]) | Activity (Heterodera zeae [9]) | Activity (Heterodera zeae [10]) | mortality (Heterodera zeae [11]) | Activity (Heterodera zeae [12]) | mortality (Heterodera zeae [13]) | Activity (Heterodera zeae [14]) | Activity (Heterodera zeae [15]) | Activity (Heterodera zeae [16]) | mortality (Heterodera zeae [17]) | mortality (Heterodera zeae [18]) | mortality (Heterodera zeae [19]) | Activity (Heterodera zeae [20]) | other results
CCCCC/C=C\C/C=C\CCCCCCCC(=O)O [LINOLEIC ACID] | inactive | inactive | 100% | inactive | inactive | inactive | 100% | 100% | inactive | inactive | 100% | inactive | 100% | inactive | inactive | inactive | 100% | 100% | 100% | inactive | –
O=C(O)c1cc(O)c(O)c(O)c1 [GALLIC ACID] | inactive | inactive | 100% | inactive | inactive | inactive | 100% | 100% | inactive | inactive | 100% | inactive | 100% | inactive | inactive | inactive | 100% | 100% | 100% | inactive | –
COC(=O)c1ccc(O)c(O)c1 [METHYL PROTOCATECHUATE] | inactive | inactive | 100% | inactive | inactive | inactive | 10% | 50% | inactive | inactive | 70% | inactive | 20% | inactive | inactive | inactive | 50% | 60% | 10% | inactive | mortality (Heterodera zeae [21]): 100%; mortality (Heterodera zeae [22]): 100%; mortality (Heterodera zeae [23]): 100%; mortality (Heterodera zeae [24]): 100%; mortality (Heterodera zeae [25]): 100%; mortality (Heterodera zeae [26]): 100%; mortality (Heterodera zeae [27]): 100%
c1csc(-c2ccc(-c3cccs3)s2)c1 [ALPHA-TERTHIENYL] | inactive | inactive | 100% | inactive | inactive | inactive | 100% | 100% | inactive | inactive | 100% | inactive | 100% | inactive | inactive | inactive | 100% | 100% | 100% | inactive | –
COc1cc(C(=O)O)cc(OC)c1OC [3,4,5-TRIMETHOXYBENZOIC ACID] | inactive | inactive | 100% | inactive | inactive | inactive | 80% | 90% | inactive | inactive | 100% | inactive | 90% | inactive | inactive | inactive | 90% | 100% | 90% | inactive | mortality (Heterodera zeae [21]): 100%; mortality (Heterodera zeae [23]): 100%; mortality (Heterodera zeae [24]): 100%; mortality (Heterodera zeae [26]): 100%; mortality (Heterodera zeae [27]): 100%
O=C(O)c1ccc(O)c(O)c1 [PROTOCATECHUIC ACID] | inactive | inactive | 100% | inactive | inactive | inactive | 10% | 50% | inactive | inactive | 50% | inactive | 40% | inactive | inactive | inactive | 50% | 40% | 10% | inactive | mortality (Heterodera zeae [21]): 100%; mortality (Heterodera zeae [22]): 100%; mortality (Heterodera zeae [23]): 100%; mortality (Heterodera zeae [24]): 100%; mortality (Heterodera zeae [25]): 100%; mortality (Heterodera zeae [26]): 100%; mortality (Heterodera zeae [27]): 100%

From ChEMBL document CHEMBL3046615, “Isolation of nematicidal compounds from Tagetes patula L. yellow flowers: structure-activity relationship studies against cyst nematode Heterodera zeae infective stage larvae” (2011)
